Source: PubChem BioAssay
In the library only some 3.5% were active in any assay of this set; here they are far more common.
RGS4 pot: potentiators or activators of RGS4; HEK293 M3R/inducible RGS4, carbachol calcium flux Fluo4; hits give low values; B-score at 10 µM; 0.92% of 310,000 active; AID 463111;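 active = B-score of the integrated calcium signal more than 4 SD below the library mean, with starting fluorescence not abnormally high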;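 also: negative B-score means reduced calcium response which marks RGS4 activation or potentiation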
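Material: Inducible-RGS4 HEK293 cells carrying M3 receptor; also added: carbachol at ECmax as muscarinic agonist stimulus; incubation: compound preincubation 20 min at room temperature before agonist; signal: Fluo4-AM (2 µM) calcium-flux fluorescence, kinetic read; measure: integrated calcium ratio converted to B score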
MrgX1 allo act: human MrgX1 positive allosteric modulation, primary screen. Q96LB2. B-score at 10 µM. MrgX1-HEK293, Fluo-4 calcium flux, FDSS; hits give high values. 0.63% of 310,000 active;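 active = plate-corrected calcium response at least 3 library SD above typical, normal starting fluorescence, not activating the receptor alone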;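 also: compound read alongside a low EC10 to EC30 dose of BAM8-22 agonist; peak minus trough fluorescence over baseline measured at the second addition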
Target sequence (Q96LB2 whole entry, looked up): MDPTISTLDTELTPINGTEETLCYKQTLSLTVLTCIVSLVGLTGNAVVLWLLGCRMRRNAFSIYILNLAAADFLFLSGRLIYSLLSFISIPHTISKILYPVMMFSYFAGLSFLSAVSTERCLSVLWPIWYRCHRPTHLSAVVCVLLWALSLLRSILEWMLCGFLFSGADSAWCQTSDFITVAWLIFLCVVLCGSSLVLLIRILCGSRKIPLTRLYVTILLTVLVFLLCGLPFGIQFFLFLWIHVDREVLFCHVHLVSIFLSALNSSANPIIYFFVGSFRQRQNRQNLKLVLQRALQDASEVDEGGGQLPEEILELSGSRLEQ
RGS4 block: human RGS4 inhibition. AID 463165. HEK293 M3R/RGS4 inducible, Fluo-4 calcium flux; hits give high values; triggered by carbachol at its EC20. P49798. B-score at 10 µM. 0.45% of 310,000 active;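 active = B-score, a plate-corrected calcium signal, over three deviations above library mean, with baseline fluorescence within five deviations of library mean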;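 also: RGS4 expression induced by doxycycline in cells with stable M3 receptor; B-score is computed from the integrated fluorescence ratio over baseline after carbachol; higher B-score means a larger calcium signal and so more RGS4 inhibition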
Target sequence (P49798 whole entry, looked up): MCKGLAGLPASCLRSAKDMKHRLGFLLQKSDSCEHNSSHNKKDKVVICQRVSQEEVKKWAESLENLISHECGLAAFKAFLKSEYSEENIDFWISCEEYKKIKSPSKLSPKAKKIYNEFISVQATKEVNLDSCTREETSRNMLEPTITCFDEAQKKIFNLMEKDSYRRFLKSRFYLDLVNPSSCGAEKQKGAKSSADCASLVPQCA
MrgX1 antagonist: blocks BAM8-22 activation of human MrgX1 receptor. Q96LB2. MRGX1-HEK293 calcium flux, Fluo-4, BAM8-22 antagonism; hits give low values. B-score at 10 µM. 1.3% of 310,000 active. AID 588676;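 active = calcium-response B-score plate-corrected more than 3 library SD below zero, starting fluorescence within 5 deviations, no agonist response on first addition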;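 also: peak minus trough fluorescence over baseline after final BAM8-22 challenge near maximal dose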
MrgX1 agonist: activates human MrgX1 receptor signaling | Q96LB2 | MrgX1-HEK293 cells, Fluo-4 calcium fluorescence, agonist mode; hits give high values | B-score at 10 µM | 0.44% of 310,000 active;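 active = calcium response B-score plate-corrected fluorescence ratio at least 3 library SD, with starting fluorescence B-score inside 5 SD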
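Assay system: stable human MrgX1 HEK293 cell line. Quantity: 15,000 cells per well. Schedule: cells plated overnight, dye loaded 0.5 h 37 °C, 0.5 h room temperature. Detection: Fluo-4 NW calcium-flux fluorescence, kinetic read. Read-out basis: peak-minus-minimum fluorescence over baseline, converted to B scores. Control set: positive and negative control wells on each plate.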
Large screens that a line does not name were inactive.

CC1CCN(c2ccccc2NC(=O)c2cc3ccccc3o2)CC1	RGS4 pot -7.41
CC1(C)Cc2ccccc2C(NN=C2CCCC2)=N1	none
CCOc1ccc(-n2c(=O)c3sccc3n(Cc3cccc([N+](=O)[O-])c3)c2=O)cc1	none
CCOC(=O)C1(CCOc2ccccc2)CCN(Cc2ccc(COC)o2)CC1	MrgX1 agonist 32
C/C(=N\NC(=O)Cn1nc(C)c([N+](=O)[O-])c1C)c1ccco1	MrgX1 antagonist -5.9
CC(OC(=O)/C=C/c1ccc(Br)cc1)C(=O)N1CCOCC1 (centres undefined)	MrgX1 antagonist -8
COc1ccc(NC(=O)c2cc(S(=O)(=O)N3CCOCC3)ccc2N2CCOCC2)cc1	none
O=C(NC(=S)NC1CCS(=O)(=O)C1)c1ccccc1Br (centres undefined)	none
COc1ccc(C(C)NC(=O)c2ccc([N+](=O)[O-])cc2)cc1OC (centres undefined)	MrgX1 antagonist -5.45
Cc1ccc(C(=O)NNC(=O)c2cccc(C)c2)cc1	none
CC(C)CN(C(=O)COC(=O)COc1ccc2ccccc2c1)c1c(N)n(Cc2ccccc2)c(=O)[nH]c1=O	MrgX1 antagonist -6.39
CC(C)/C=C(/C(=O)c1ccc(Cl)cc1Cl)n1cncn1	none
Cc1ccccc1CN1CCN(S(=O)(=O)c2ccc(F)cc2)CC1	none
CCn1c(SCC(=O)Nc2ccc3c(c2)oc2ccccc23)nnc1-c1ccc(N)cc1	RGS4 block 8
OCCNCCCCOc1ccc(OCc2ccccc2)cc1	none
O=C1/C(=C/c2ccco2)Cc2ccccc21	none
CCC(c1nnc(SCC(=O)Nc2cc(S(C)(=O)=O)ccc2Cl)n1Cc1ccccc1)N(C)C (centres undefined)	none
O=C(N/N=C/c1ccncc1)c1ccc(COc2cccc3cccnc23)cc1	none
Cc1ccc(C(=O)NNC(=S)NC(=O)c2ccccc2)cc1	MrgX1 agonist 139
O=C(CCC1CCCCC1)NCCN1C2=NC[C@@H](Cc3ccccc3)N2C[C@H]1Cc1ccc(O)cc1	RGS4 pot -7.07
O=C(c1cc(-c2cccs2)nn1-c1ccccc1)N1CCN(S(=O)(=O)c2ccccc2)CC1	RGS4 pot -7.2
CCOc1cc(C(=O)N[C@@H](C)C(=O)N2CCC3(CC2)NCCc2[nH]cnc23)cc(OCC)c1OCC	none
CCOC(=O)Nc1ccc2c(COC(=O)c3ccccc3O)cc(=O)oc2c1	none
Cc1c(CC(=O)O)c(=O)oc2c(C)c(OCc3ccc(F)cc3F)ccc12	none
Cc1cc(OC(C)C(=O)N2CCN(c3ccc(F)cc3)CC2)c2c(C)c(C)c(=O)oc2c1 (centres undefined)	none
O=c1c2ccccc2nc(CSc2nnnn2-c2ccccc2)n1-c1ccccc1Cl	none
Cc1nn(-c2ccc(Cl)nn2)c(=O)c2ccccc12	MrgX1 allo act 14
CN(C(=O)c1ccncc1)c1ccccc1	none
CC(=O)C(=Nc1ccccc1Cl)NNc1ccc(Cl)cc1	RGS4 pot -10.6
COc1ccccc1C(=O)NC(=O)COC(=O)Cn1[nH]c(=O)c2ccccc2c1=O	MrgX1 antagonist -4.52
Cc1ccc(-n2c(C)cc(C(=O)CSc3nnnn3C)c2C)cc1	none
CCCOc1ccc(C(=O)NNC(=S)NC(=O)CC)cc1	MrgX1 agonist 51
Brc1ccc(-c2csc(Nc3nc(-c4ccc(Br)cc4)cs3)n2)cc1	MrgX1 antagonist -4.5
CN(C)CCCN1c2ccccc2Sc2ccc(C(F)(F)F)cc21	RGS4 pot -8.3
COc1cc(/C=C2/C(=N)N3C(=NC2=O)SN=C3S(C)(=O)=O)ccc1OS(=O)(=O)c1ccc(C)cc1	MrgX1 allo act 10
CCN(CC)CCC/C(=N\O)C(O)(c1ccccc1)c1ccccc1	RGS4 pot -10.4
CCOCCCn1c(=S)[nH]c2cc(C(=O)NCCOC)ccc2c1=O	none
CCC1(CC)C(=O)C2=C3C1[C@H](C(=O)OC)CC(C(=O)OC)C[C@H]3[C@H]1C(=O)N(c3ccccc3)C(=O)[C@H]1[C@H]2C (some centres undefined)	none
O=C(Nc1ccc2c(c1)CCC2)Nc1ccccc1F	none
CC1CCN(CCCCOc2ccc([N+](=O)[O-])cc2)CC1	RGS4 pot -7.3
CCN(CC)c1ccc(/C=C(\C#N)c2ccccn2)cc1	MrgX1 antagonist -9.1
CCC1=NN2C(=N)/C(=C/c3ccc(OS(=O)(=O)c4ccccc4)cc3)C(=O)N=C2S1	MrgX1 agonist 39
O=C(c1ccc(Cn2cc(Br)cn2)cc1)N1N=C(C(F)F)CC1(O)C(F)F (centres undefined)	RGS4 pot -7.9
Cc1ccc(NC(=O)/C=C/C(=O)O)c([N+](=O)[O-])c1	none
CC(=O)Nc1ccc(/C=C/C(=O)c2ccc3c(c2)OCCO3)cc1	none
O=C(NCc1ccc(F)cc1)C(c1ccccc1)N(CC1CCCO1)C(=O)Cn1nnc2ccccc21 (centres undefined)	none
COc1ccc(C2=C(Nc3ccc(F)cc3)c3ccccc3C2=O)cc1	none
CCN(CC(=O)Nc1ccc2c(c1)OCCO2)C(=O)/C=C/c1cccc(Br)c1	none
CCN(CC)c1cc(CS(=O)c2ccccc2)nc(-c2ccccc2)n1 (centres undefined)	none
COc1ccc(C(CNC(=O)C(=O)Nc2ccc3c(c2)OCO3)N2CCN(C)CC2)cc1 (centres undefined)	MrgX1 antagonist -6.2
CC12CCC(C/C1=N/NC(=O)Nc1ccccc1)C2(C)C (centres undefined)	MrgX1 allo act 13
CCN(CC)CCCNC(=O)C1CCN(C(=O)c2cc3sccc3n2Cc2ccc(F)cc2)CC1	MrgX1 antagonist -6
CCN(CC(=O)Nc1c(F)cccc1F)C(=O)CNC(=O)C1CCCCC1	none
CCC(O)CNc1nc(SC)nc2sc3c(c12)CCN(C)C3 (centres undefined)	RGS4 pot -7.2
CCOc1cc(/C=C2\SC(=S)N(NS(=O)(=O)c3ccc(C)cc3)C2=O)ccc1O	MrgX1 agonist 52
COC(=O)c1c(NC(=S)Nc2ccc(F)cc2[N+](=O)[O-])sc2c1CCCCC2	MrgX1 allo act 8.9
O=C(COC(=O)CCc1ccc(S(=O)(=O)N2CCOCC2)cc1)NCc1ccccc1Cl	none
CCN(CC)C(=O)N1c2ccccc2C=Cc2ccccc21	none
C[C@@H]1NC(=O)N(CCCn2ccnc2)C1=O	none
O=[N+]([O-])c1ccc(NC2CCCC2)cc1	none
Cc1ccc(OCCNC(=O)C(=O)NCc2ccco2)cc1	none
CCn1c(SCc2ccc(C#N)cc2)nnc1-c1ccc(S(=O)(=O)N2CCCCC2)cc1	none
CN1CCc2c(sc3nc(SCC(N)=O)n(-c4ccccc4)c(=O)c23)C1	none
COc1ccc(CNC(=O)C2CCCN2S(=O)(=O)c2ccccc2)cc1 (centres undefined)	none
CC(C)C[C@@H](COc1ccccc1)N1CCN(CCc2ccccc2)CCC1=O	MrgX1 allo act 11
COc1cccc(-c2nc(N3CCC(C)CC3)c3ccccc3n2)c1O	RGS4 pot -7.1
Cc1cc(/C=C2/NC(=O)NC2=O)c(C)n1-c1ccncc1	MrgX1 allo act 6.7
Cc1cc(C)c(S(=O)(=O)N(C)CC(=O)NCc2ccncc2)c(C)c1	none
Cc1ccc(-n2nc3c(=O)n(C(C)C(=O)NCc4ccc(Cl)cc4)nc(C)c3c2C)cc1 (centres undefined)	none
O=C(/C=C/Nc1ccc(F)cc1)c1cccs1	MrgX1 antagonist -5
FC(F)(F)c1cc(-c2ccccc2)nc2nc(N3CCOCC3)sc12	none
O=C(CSc1nnnn1-c1cccc(O)c1)NC1CC1	none
